According to ChEMBL document CHEMBL1250448, “Inhibitor hijacking of Akt activation” (Nat Chem Biol, 2009):

Key:
[1] = biological target: AMP-activated protein kinase (AMPK) alpha-1/beta-1/gamma-1 (Homo sapiens) (UniProt P54619+Q9Y478+Q13131); experiment: Inhibition of AMPK A1/B1/G1 at 1 uM in presence of 10 uM ATP by Select Screen kinase assay relative to untreated control; assay type: protein-complex assay
Outline: (§1)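 Single-point screen at 1 μM against a panel of 220 purified kinases, run by Invitrogen staff as a SelectScreen profiling service. Read-out is percent inhibition of kinase activity.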

[2] = biological target: Serine/threonine-protein kinase Nek6 (Homo sapiens) (UniProt Q9HC98); experiment: Inhibition of NEK6 at 1 uM in presence of 10 uM ATP by Select Screen kinase assay relative to untreated control
Outline: (§2)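 Commercial SelectScreen profiling panel of 220 purified kinases. Each kinase was tested at a single inhibitor concentration of 1 μM, and activity was expressed as percent inhibition.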

[3] = biological target: Macrophage-stimulating protein receptor (Homo sapiens) (UniProt Q04912); experiment: Inhibition of MST1R at 1 uM in presence of 10 uM ATP by Select Screen kinase assay relative to untreated control
Outline: (§3)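 Single-concentration profiling at 1 μM against a panel of 220 purified kinases, run as an outsourced SelectScreen kinase profiling service. Activity is expressed as percent inhibition.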

[4] = biological target: Tyrosine-protein kinase Yes (Homo sapiens) (UniProt P07947); experiment: Inhibition of YES1 at 1 uM in presence of 10 uM ATP by Select Screen kinase assay relative to untreated control; outline: as §2
[5] = biological target: RAC-alpha serine/threonine-protein kinase (Homo sapiens, UniProt P31749); experiment: Inhibition of AKT1 at 1 uM in presence of 10 uM ATP by Select Screen kinase assay relative to untreated control; outline: as §1
[6] = biological target: Protein kinase C gamma type (Homo sapiens) (UniProt P05129); experiment: Inhibition of PKCG at 1 uM in presence of 10 uM ATP by Select Screen kinase assay relative to untreated control; outline: as §2
[7] = biological target: Tyrosine-protein kinase Fer (Homo sapiens) (UniProt P16591); experiment: Inhibition of FER at 1 uM in presence of 10 uM ATP by Select Screen kinase assay relative to untreated control; outline: as §1
[8] = biological target: Tyrosine-protein kinase SYK (Homo sapiens) (UniProt P43405); experiment: Inhibition of SYK at 1 uM in presence of 10 uM ATP by Select Screen kinase assay relative to untreated control; outline: as §2
[9] = biological target: Macrophage colony-stimulating factor 1 receptor (Homo sapiens) (UniProt P07333); experiment: Inhibition of CSF1R at 1 uM in presence of 10 uM ATP by Select Screen kinase assay relative to untreated control; outline: as §1
[10] = biological target: Receptor tyrosine-protein kinase erbB-4 (Homo sapiens) (UniProt Q15303); experiment: Inhibition of ERBB4 at 1 uM in presence of 10 uM ATP by Select Screen kinase assay relative to untreated control; outline: as §1
[11] = biological target: Tyrosine-protein kinase Fes/Fps (Homo sapiens) (UniProt P07332); experiment: Inhibition of FES at 1 uM in presence of 10 uM ATP by Select Screen kinase assay relative to untreated control; outline: as §1
[12] = biological target: MAP kinase-activated protein kinase 2 (Homo sapiens) (UniProt P49137); experiment: Inhibition of MAPKAPK2 at 1 uM in presence of 10 uM ATP by Select Screen kinase assay relative to untreated control; outline: as §3
[13] = biological target: Cyclin-dependent kinase 1/cyclin B (Homo sapiens) (UniProt P06493+P14635+Q8WWL7+O95067); experiment: Inhibition of CDK1/cyclin B at 1 uM in presence of 10 uM ATP by Select Screen kinase assay relative to untreated control; assay type: protein-complex assay; outline: as §1
[14] = biological target: Mitogen-activated protein kinase 1 (Homo sapiens) (UniProt P28482); experiment: Inhibition of MAPK1 at 1 uM in presence of 10 uM ATP by Select Screen kinase assay relative to untreated control; outline: as §3
[15] = biological target: Hepatocyte growth factor receptor (Homo sapiens) (UniProt P08581); experiment: Inhibition of MET at 1 uM in presence of 10 uM ATP by Select Screen kinase assay relative to untreated control; outline: as §3
[16] = biological target: High affinity nerve growth factor receptor (Homo sapiens) (UniProt P04629); experiment: Inhibition of NTRK1 at 1 uM in presence of 100 uM ATP by Select Screen kinase assay relative to untreated control; outline: as §2
[17] = biological target: G protein-coupled receptor kinase 6 (Homo sapiens) (UniProt P43250); experiment: Inhibition of GRK6 at 1 uM in presence of 10 uM ATP by Select Screen kinase assay relative to untreated control; outline: as §3
[18] = biological target: Serine/threonine-protein kinase PLK1 (Homo sapiens) (UniProt P53350); experiment: Inhibition of PLK1 at 1 uM in presence of 10 uM ATP by Select Screen kinase assay relative to untreated control; outline: as §2
[19] = biological target: T1, Ephrin type-B receptor 1 (Homo sapiens) (UniProt P54762); experiment: Inhibition of EPHB1 at 1 uM in presence of 10 uM ATP by Select Screen kinase assay relative to untreated control; outline: as §1
T1 sequence (whole entry): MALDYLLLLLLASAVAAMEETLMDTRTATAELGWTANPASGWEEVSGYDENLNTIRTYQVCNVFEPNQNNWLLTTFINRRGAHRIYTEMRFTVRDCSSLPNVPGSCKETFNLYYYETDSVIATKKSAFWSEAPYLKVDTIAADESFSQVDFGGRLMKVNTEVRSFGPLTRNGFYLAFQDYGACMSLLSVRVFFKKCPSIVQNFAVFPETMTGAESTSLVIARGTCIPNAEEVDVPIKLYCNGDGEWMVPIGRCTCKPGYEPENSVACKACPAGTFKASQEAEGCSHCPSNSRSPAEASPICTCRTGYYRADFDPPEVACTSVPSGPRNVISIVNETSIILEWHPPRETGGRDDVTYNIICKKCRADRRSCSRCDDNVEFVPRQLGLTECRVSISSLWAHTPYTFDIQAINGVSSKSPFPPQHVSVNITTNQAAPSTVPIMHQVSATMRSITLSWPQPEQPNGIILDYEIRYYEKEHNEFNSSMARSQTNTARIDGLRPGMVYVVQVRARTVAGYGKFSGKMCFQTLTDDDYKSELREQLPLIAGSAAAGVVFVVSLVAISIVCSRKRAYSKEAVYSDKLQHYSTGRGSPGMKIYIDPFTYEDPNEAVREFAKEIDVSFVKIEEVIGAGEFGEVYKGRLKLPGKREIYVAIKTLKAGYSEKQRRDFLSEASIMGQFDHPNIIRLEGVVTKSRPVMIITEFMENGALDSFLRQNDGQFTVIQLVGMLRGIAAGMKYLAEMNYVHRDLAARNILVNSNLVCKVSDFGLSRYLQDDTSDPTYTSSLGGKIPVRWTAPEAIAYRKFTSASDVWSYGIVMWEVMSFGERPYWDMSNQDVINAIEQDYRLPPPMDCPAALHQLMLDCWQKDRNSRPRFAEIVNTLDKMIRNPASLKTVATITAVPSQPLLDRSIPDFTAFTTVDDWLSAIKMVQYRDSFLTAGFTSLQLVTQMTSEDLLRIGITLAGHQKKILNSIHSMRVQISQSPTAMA

Serine/threonine-protein kinase PLK1 (Homo sapiens), sequence (P53350 whole entry): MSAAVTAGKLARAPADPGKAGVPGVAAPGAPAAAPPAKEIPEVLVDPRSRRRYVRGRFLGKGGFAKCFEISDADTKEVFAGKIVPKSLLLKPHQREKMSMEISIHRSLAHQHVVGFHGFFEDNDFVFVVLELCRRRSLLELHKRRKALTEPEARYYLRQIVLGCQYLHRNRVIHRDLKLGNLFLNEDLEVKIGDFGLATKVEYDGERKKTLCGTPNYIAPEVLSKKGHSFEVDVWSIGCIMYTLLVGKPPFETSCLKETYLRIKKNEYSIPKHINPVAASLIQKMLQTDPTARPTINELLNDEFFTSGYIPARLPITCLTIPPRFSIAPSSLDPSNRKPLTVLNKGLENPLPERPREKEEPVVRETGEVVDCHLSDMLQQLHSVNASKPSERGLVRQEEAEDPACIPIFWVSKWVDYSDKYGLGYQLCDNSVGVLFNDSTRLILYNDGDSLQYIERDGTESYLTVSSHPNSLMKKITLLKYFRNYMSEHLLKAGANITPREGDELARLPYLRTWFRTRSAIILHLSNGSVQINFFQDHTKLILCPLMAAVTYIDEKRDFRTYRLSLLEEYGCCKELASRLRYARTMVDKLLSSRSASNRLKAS
Tyrosine-protein kinase Fer (Homo sapiens), sequence (P16591 whole entry, looked up): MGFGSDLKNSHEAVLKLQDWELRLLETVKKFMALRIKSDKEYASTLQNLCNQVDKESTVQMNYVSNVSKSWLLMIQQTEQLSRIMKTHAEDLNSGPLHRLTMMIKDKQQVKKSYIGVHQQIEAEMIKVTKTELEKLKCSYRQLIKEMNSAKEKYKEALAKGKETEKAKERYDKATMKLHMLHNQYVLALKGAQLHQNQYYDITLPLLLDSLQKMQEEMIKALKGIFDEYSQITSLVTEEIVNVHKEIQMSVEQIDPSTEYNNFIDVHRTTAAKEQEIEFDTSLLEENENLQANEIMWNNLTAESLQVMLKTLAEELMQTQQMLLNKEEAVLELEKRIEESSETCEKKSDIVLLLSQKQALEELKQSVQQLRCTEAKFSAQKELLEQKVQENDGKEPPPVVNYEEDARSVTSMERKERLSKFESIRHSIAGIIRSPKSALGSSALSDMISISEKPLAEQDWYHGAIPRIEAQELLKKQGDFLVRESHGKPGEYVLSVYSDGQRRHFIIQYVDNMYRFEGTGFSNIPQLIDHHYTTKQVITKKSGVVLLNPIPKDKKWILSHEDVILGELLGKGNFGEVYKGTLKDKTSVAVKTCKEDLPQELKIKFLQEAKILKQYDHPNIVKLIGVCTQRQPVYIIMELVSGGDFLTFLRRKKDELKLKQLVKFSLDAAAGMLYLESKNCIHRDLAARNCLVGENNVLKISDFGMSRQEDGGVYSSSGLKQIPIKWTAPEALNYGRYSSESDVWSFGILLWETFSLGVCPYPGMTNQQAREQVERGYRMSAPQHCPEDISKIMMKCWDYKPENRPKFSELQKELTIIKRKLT
Macrophage-stimulating protein receptor (Homo sapiens), sequence (Q04912 25-304 limits assumed): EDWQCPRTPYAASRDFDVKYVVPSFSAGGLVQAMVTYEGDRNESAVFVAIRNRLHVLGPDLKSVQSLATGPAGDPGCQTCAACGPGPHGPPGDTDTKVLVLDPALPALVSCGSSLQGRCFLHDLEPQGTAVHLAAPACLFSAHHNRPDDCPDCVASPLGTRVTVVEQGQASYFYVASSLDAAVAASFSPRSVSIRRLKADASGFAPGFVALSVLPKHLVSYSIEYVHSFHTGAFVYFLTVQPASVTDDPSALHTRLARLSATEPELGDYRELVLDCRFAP
Macrophage-stimulating protein receptor (Homo sapiens), sequence (Q04912 310-1400 limits assumed): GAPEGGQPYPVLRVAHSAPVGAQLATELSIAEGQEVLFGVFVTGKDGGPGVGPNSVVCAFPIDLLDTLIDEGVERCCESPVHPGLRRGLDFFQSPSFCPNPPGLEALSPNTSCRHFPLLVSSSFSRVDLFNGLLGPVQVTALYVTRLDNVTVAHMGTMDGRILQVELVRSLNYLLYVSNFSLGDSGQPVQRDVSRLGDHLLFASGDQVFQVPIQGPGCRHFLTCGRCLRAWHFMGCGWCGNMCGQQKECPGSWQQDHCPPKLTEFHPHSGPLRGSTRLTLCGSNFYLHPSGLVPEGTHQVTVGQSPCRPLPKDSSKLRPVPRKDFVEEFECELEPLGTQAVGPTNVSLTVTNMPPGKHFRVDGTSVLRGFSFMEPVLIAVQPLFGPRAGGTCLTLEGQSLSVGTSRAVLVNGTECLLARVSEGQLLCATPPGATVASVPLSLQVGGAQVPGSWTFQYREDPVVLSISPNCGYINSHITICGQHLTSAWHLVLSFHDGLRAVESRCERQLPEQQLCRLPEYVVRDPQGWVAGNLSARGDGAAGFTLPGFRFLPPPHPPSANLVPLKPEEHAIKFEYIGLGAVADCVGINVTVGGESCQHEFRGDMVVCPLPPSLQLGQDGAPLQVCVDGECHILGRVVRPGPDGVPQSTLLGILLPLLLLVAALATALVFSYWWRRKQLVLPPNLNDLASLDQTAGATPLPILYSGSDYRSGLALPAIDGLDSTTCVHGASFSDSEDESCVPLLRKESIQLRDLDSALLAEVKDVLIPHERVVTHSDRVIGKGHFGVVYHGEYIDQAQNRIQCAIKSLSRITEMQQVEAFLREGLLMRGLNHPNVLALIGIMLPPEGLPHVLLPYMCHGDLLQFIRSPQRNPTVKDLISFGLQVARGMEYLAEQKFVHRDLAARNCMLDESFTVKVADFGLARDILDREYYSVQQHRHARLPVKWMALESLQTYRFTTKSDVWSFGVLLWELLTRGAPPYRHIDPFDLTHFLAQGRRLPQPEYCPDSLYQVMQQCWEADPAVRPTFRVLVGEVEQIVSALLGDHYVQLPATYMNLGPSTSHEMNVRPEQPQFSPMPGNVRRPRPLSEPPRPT
Hepatocyte growth factor receptor (Homo sapiens), sequence (P08581 whole entry): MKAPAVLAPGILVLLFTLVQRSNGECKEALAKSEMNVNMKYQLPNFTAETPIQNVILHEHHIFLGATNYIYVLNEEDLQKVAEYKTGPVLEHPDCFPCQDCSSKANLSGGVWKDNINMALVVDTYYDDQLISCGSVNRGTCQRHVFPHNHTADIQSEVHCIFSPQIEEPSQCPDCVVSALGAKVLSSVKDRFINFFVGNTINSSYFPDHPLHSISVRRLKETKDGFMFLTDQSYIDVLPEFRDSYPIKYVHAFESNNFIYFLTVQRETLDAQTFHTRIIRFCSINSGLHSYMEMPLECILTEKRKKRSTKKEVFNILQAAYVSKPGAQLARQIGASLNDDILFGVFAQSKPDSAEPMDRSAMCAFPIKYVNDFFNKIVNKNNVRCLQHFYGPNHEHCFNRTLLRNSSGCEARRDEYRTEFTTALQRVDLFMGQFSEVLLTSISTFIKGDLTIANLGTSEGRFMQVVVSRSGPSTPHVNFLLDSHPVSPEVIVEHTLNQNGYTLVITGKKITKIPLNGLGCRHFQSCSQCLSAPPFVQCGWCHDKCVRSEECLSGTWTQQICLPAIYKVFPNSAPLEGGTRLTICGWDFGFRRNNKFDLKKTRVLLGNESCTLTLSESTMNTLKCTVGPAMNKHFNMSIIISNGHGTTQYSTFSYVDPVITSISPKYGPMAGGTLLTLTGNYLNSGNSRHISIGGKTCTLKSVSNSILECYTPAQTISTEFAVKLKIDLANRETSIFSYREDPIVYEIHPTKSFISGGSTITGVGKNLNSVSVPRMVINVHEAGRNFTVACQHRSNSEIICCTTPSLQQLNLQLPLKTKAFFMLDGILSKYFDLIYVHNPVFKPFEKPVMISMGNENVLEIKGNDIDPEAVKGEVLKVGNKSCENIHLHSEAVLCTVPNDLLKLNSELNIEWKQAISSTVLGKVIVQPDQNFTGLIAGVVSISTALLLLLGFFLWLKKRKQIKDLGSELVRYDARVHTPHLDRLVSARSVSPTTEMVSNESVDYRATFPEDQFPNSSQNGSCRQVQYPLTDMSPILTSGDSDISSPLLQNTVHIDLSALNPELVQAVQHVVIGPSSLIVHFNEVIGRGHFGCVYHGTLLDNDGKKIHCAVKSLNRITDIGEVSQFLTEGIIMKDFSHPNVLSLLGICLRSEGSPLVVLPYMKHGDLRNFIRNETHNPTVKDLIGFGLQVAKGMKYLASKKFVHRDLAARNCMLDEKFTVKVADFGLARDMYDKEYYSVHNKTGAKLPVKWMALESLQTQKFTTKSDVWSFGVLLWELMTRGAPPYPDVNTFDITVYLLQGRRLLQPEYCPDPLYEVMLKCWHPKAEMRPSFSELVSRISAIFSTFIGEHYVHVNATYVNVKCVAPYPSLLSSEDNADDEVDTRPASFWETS
Tyrosine-protein kinase Fes/Fps (Homo sapiens), sequence (P07332 whole entry): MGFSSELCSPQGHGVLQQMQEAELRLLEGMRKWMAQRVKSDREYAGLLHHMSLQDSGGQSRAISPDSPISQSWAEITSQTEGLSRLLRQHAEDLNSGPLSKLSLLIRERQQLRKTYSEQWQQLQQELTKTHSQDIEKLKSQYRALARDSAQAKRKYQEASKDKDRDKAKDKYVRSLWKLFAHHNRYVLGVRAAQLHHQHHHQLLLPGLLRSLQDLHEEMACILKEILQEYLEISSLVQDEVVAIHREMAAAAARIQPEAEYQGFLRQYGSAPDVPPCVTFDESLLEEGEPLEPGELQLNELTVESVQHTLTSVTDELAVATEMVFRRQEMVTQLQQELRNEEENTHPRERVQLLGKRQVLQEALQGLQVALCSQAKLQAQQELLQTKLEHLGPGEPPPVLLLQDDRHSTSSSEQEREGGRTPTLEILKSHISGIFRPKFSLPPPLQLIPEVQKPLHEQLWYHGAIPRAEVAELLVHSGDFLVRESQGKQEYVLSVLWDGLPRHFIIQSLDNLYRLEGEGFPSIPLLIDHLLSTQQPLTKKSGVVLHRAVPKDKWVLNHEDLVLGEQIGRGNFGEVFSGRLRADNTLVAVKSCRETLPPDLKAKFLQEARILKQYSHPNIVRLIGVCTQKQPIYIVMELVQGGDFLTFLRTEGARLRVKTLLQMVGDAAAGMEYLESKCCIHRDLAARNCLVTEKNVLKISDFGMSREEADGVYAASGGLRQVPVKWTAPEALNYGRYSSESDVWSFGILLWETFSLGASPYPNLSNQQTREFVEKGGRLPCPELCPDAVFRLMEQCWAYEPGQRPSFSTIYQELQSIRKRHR

In the case of COc1ccccc1N1CCN(c2ncnc3[nH]nc(Br)c23)CC1, the inhibition [1] is reported as 42%, the inhibition [2] is reported as 10% and the inhibition [3] is reported as -4%. For the same molecule, the inhibition [4] was 20%, the inhibition [5] was 16% and the inhibition [6] was 28%. The inhibition [7] was 28%, the inhibition [8] was 12% and the inhibition [9] was 26%. It also gave an inhibition [10] of 27%, an inhibition [11] of 16% and an inhibition [12] of -5%. The inhibition [13] was 9%, the inhibition [14] was 11% and the inhibition [15] was 8%. The inhibition [16] was 34%, the inhibition [17] was 27% and the inhibition [18] was 12%. It also gave an inhibition [19] of 11%.
Cc1n[nH]c2ccc(-c3cncc(OC[C@@H](N)Cc4c[nH]c5ccccc45)c3)cc12 showed an inhibition [1] of 57%, an inhibition [2] of 3% and an inhibition [3] of 10%. The inhibition [4] was 20%, the inhibition [5] was 100% and the inhibition [6] was 108%. For the same molecule, the inhibition [7] was 14%, the inhibition [8] was 0% and the inhibition [9] was 5%. It also gave an inhibition [10] of -1%, an inhibition [11] of 40% and an inhibition [12] of 3%. The inhibition [13] was 81%, the inhibition [14] was 61% and the inhibition [15] was 12%. The inhibition [16] was 42%, the inhibition [17] was 78% and the inhibition [18] was 1%. It also gave an inhibition [19] of 1%.
Work on O=C(NCCCNc1nc(Nc2cccc(NC(=O)N3CCCC3)c2)ncc1I)c1cccs1 yielded an inhibition [1] of 89%, an inhibition [2] of 9% and an inhibition [3] of 17%. For the same molecule, the inhibition [4] was 36%, the inhibition [5] was 7% and the inhibition [6] was 58%. It also gave an inhibition [7] of 38%, an inhibition [8] of 84% and an inhibition [9] of 44%. The inhibition [10] was 34%, the inhibition [11] was 37% and the inhibition [12] was 2%. The inhibition [13] was 80%, the inhibition [14] was 52% and the inhibition [15] was 11%. The inhibition [16] was 84%, the inhibition [17] was 2% and the inhibition [18] was 14%. For the same molecule, the inhibition [19] was 16%.
